# Experimental data published in article PMC9273405 (Burns & Trauma, 2022).
# Key:
# [1] = test system: full-thickness injury skin wounds in mice; assay: Full-thickness injury skin wound healing in mice; type: in vivo, mouse
# Outline: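 Mice were anaesthetised with 1% pentobarbital sodium (0.1 ml/20 g) and given two round 8 × 8 mm dorsal skin wounds. Wounds were treated topically twice daily with 20 μl of vehicle, peptide (0.5, 5 or 50 nM) or EGF (50 nM). Residual wound area was measured from images as a percentage of initial area. New epidermis and granulation tissue thickness were measured from H&E sections on days 4 and 8. Six mice per group.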
# [2] = test system: scald wounds in mice skin; assay: Scald wound repair in mouse skin; type: in vivo; settings: 50 nM; for re-epithelialization rate: scald wound
molecule,measurement,setting,value
"epidermal growth factor (protein, UniProt P01133 23-1207, looked up, Pro-epidermal growth factor) Pro-epidermal growth factor: PQHWSCPEGTLAGNGNSTCVGPAPFLIFSHGNSIFRIDTEGTNYEQLVVDAGVSVIMDFHYNEKRIYWVDLERQLLQRVFLNGSRQERVCNIEKNVSGMAINWINEEVIWSNQQEGIITVTDMKGNNSHILLSALKYPANVAVDPVERFIFWSSEVAGSLYRADLDGVGVKALLETSEKITAVSLDVLDKRLFWIQYNREGSNSLICSCDYDGGSVHISKHPTQHNLFAMSLFGDRIFYSTWKMKTIWIANKHTGKDMVRINLHSSFVPLGELKVVHPLAQPKAEDDTWEPEQKLCKLRKGNCSSTVCGQDLQSHLCMCAEGYALSRDRKYCEDVNECAFWNHGCTLGCKNTPGSYYCTCPVGFVLLPDGKRCHQLVSCPRNVSECSHDCVLTSEGPLCFCPEGSVLERDGKTCSGCSSPDNGGCSQLCVPLSPVSWECDCFPGYDLQLDEKSCAASGPQPFLLFANSQDIRHMHFDGTDYGTLLSQQMGMVYALDHDPVENKIYFAHTALKWIERANMDGSQRERLIEEGVDVPEGLAVDWIGRRFYWTDRGKSLIGRSDLNGKRSKIITKENISQPRGIAVHPMAKRLFWTDTGINPRIESSSLQGLGRLVIASSDLIWPSGITIDFLTDKLYWCDAKQSVIEMANLDGSKRRRLTQNDVGHPFAVAVFEDYVWFSDWAMPSVMRVNKRTGKDRVRLQGSMLKPSSLVVVHPLAKPGADPCLYQNGGCEHICKKRLGTAWCSCREGFMKASDGKTCLALDGHQLLAGGEVDLKNQVTPLDILSKTRVSEDNITESQHMLVAEIMVSDQDDCAPVGCSMYARCISEGEDATCQCLKGFAGDGKLCSDIDECEMGVPVCPPASSKCINTEGGYVCRCSEGYQGDGIHCLDIDECQLGEHSCGENASCTNTEGGYTCMCAGRLSEPGLICPDSTPPPHLREDDHHYSVRNSDSECPLSHDGYCLHDGVCMYIEALDKYACNCVVGYIGERCQYRDLKWWELRHAGHGQQQKVIVVAVCVVVLVMLLLLSLWGAHYYRTQKLLSKNPKNPYEESSRDVRSRRPADTEDGMSSCPQPWFVVIKEHQDLKNGGQPVAGEDGQAADGSMQPTSWRQEPQLCGMGTEQGCWIPVSSDKGSCPQVMERSFHMPSYGTQTLEGGVEKPHSLLSANPLWQQRALDPPHQMELTQ",skin wound healing rate,"[1]; 50 nM, 20 μl topical twice a day, day 8 post-operation, n = 6 (vehicle 71 ± 3%)",87 ± 2%
same,thickness of new epidermis,"[1]; day 4, H&E staining, n = 6 (vehicle 119 ± 7)",58 ± 2 μm
same,thickness of granulation tissue,"[1]; day 4, H&E staining, n = 6 (vehicle 505 ± 46)",317 ± 82 μm
same,thickness of new epidermis,"[1]; day 8, H&E staining, n = 6 (vehicle 86 ± 7)",38 ± 10 μm
same,thickness of granulation tissue,"[1]; day 8, H&E staining, n = 6 (vehicle 982 ± 8)",719 ± 54 μm
same,regeneration rate of scald wounds,"[2]; 20 μl topical, day 12 after operation, n = 6 (vehicle 40 ± 4%)",78 ± 5%
same,re-epithelialization rate,"[2]; day 8, H&E staining, n = 6 (vehicle 15 ± 3%)",38 ± 3%
same,re-epithelialization rate,"[2]; day 12, H&E staining, n = 6 (vehicle 42 ± 2%)",almost complete re-epithelialization
